Results taken from ChEMBL document CHEMBL4196022, “Alkynyl-containing phenylthiazoles: Systemically active antibacterial agents effective against methicillin-resistant Staphylococcus aureus (MRSA)” (Eur J Med Chem, 2018).
≈ marks a conversion by molar mass, not a printed value.

What was measured:
Staphylococcus aureus [1] = assay: Antibacterial activity against methicillin-resistant Staphylococcus aureus USA300 after 20 hrs by broth microdilution assay; assay type: functional; details: USA300, 20 h
Procedure, shortened: (§1)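 Broth microdilution per CLSI in cation-adjusted Mueller Hinton broth. Compounds serially diluted, in triplicate. Incubation at 37 °C for at least 20 hours. MIC taken as the lowest concentration with no visible bacterial growth.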

Staphylococcus aureus [2] = assay: Bactericidal activity against methicillin-resistant Staphylococcus aureus USA300 up to 18 hrs by broth microdilution assay; assay type: functional; details: USA300, 18 h, read-out: MBC99.9
Staphylococcus aureus [3] = assay: Ratio of MBC to MIC for methicillin-resistant Staphylococcus aureus USA300; assay type: functional
Procedure, shortened: (§2)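 MBC/MIC ratio. […] MBC by plating no-growth wells onto tryptic soy agar at 37 °C for at least 18 h; taken as the concentration giving 99.9% growth inhibition.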

Staphylococcus aureus [4] = assay: Antibacterial activity against methicillin-resistant Staphylococcus aureus NRS107 after 20 hrs by broth microdilution assay; assay type: functional; details: NRS107, 20 h; procedure, shortened: as §1
Staphylococcus aureus [5] = assay: Bactericidal activity against methicillin-resistant Staphylococcus aureus NRS107 up to 18 hrs by broth microdilution assay; assay type: functional; details: NRS107, 18 h, read-out: MBC99.9
Staphylococcus aureus [6] = assay: Antibacterial activity against methicillin-resistant Staphylococcus aureus NRS119 after 20 hrs by broth microdilution assay; assay type: functional; details: NRS119, 20 h; procedure, shortened: as §1
Staphylococcus aureus [7] = assay: Bactericidal activity against methicillin-resistant Staphylococcus aureus NRS119 up to 18 hrs by broth microdilution assay; assay type: functional; details: NRS119, 18 h, read-out: MBC99.9
Staphylococcus aureus [8] = assay: Antibacterial activity against methicillin-resistant Staphylococcus aureus NRS123 (USA400) after 20 hrs by broth microdilution assay; assay type: functional; procedure, shortened: as §1
Staphylococcus aureus [9] = assay: Bactericidal activity against methicillin resistant Staphylococcus aureus NRS123 (USA400) up to 18 hrs by broth microdilution assay; assay type: functional; details: read-out: MBC99.9
Staphylococcus aureus [10] = assay: Antibacterial activity against vancomycin-resistant Staphylococcus aureus VRS10 after 20 hrs by broth microdilution assay; assay type: functional; details: VRS10, 20 h; procedure, shortened: as §1
Staphylococcus aureus [11] = assay: Bactericidal activity against methicillin resistant vancomycin-resistant Staphylococcus aureus VRS10 up to 18 hrs by broth microdilution assay; assay type: functional; details: VRS10, 18 h, read-out: MBC99.9
Staphylococcus aureus [12] = assay: Antibacterial activity against vancomycin-resistant Staphylococcus aureus VRS11a after 20 hrs by broth microdilution assay; assay type: functional; procedure, shortened: as §1
Staphylococcus aureus [13] = assay: Bactericidal activity against methicillin resistant vancomycin-resistant Staphylococcus aureus VRS11a up to 18 hrs by broth microdilution assay; assay type: functional; details: read-out: MBC99.9
Staphylococcus aureus [14] = assay: Antibacterial activity against vancomycin-resistant Staphylococcus aureus VRS12 after 20 hrs by broth microdilution assay; assay type: functional; details: VRS12, 20 h; procedure, shortened: as §1
Staphylococcus aureus [15] = assay: Bactericidal activity against methicillin resistant vancomycin-resistant Staphylococcus aureus VRS12 up to 18 hrs by broth microdilution assay; assay type: functional; details: VRS12, 18 h, read-out: MBC99.9
Procedure, shortened: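 MBC set up from the MIC plates. Aliquots from wells with no growth spotted onto tryptic soy agar and incubated at 37 °C for at least 18 hours. MBC taken as the lowest concentration giving 99.9% inhibition of bacterial growth.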

Staphylococcus aureus [16] = assay: Potency index, ratio of vancomycin MIC to compound MIC for antibacterial activity against vancomycin-resistant Staphylococcus aureus VRS10; assay type: functional
Staphylococcus aureus [17] = assay: Potency index, ratio of vancomycin MIC to compound MIC for antibacterial activity against vancomycin-resistant Staphylococcus aureus VRS11a; assay type: functional
Staphylococcus aureus [18] = assay: Potency index, ratio of vancomycin MIC to compound MIC for antibacterial activity against vancomycin-resistant Staphylococcus aureus VRS12; assay type: functional
Staphylococcus aureus [19] = assay: Ratio of MBC to MIC for methicillin-resistant Staphylococcus aureus NRS107; assay type: functional; procedure, shortened: as §2
Staphylococcus aureus [20] = assay: Ratio of MBC to MIC for methicillin-resistant Staphylococcus aureus NRS119; assay type: functional; procedure, shortened: as §2
Staphylococcus aureus [21] = assay: Ratio of MBC to MIC for methicillin-resistant Staphylococcus aureus NRS123 (USA400); assay type: functional; procedure, shortened: as §2
Staphylococcus aureus [22] = assay: Ratio of MBC to MIC for vancomycin-resistant Staphylococcus aureus VRS10; assay type: functional; procedure, shortened: as §2
Staphylococcus aureus [23] = assay: Ratio of MBC to MIC for vancomycin-resistant Staphylococcus aureus VRS11a; assay type: functional; procedure, shortened: as §2
Staphylococcus aureus [24] = assay: Ratio of MBC to MIC for vancomycin-resistant Staphylococcus aureus VRS12; assay type: functional; procedure, shortened: as §2
HRT-18 cell line = assay: Cytotoxicity against human HRT18 cells assessed as reduction in cell viability up to 32 ug/ml after 2 hrs by MTS assay; assay type: cell-based; details: hrt-18, 2 h
[25] = Selectivity index, ratio of toxic concentration for human HRT18 cells to MIC for methicillin-resistant Staphylococcus aureus; assay type: toxicity; details: read-out: Selectivity Index

Row | Compound | MIC (Staphylococcus aureus [1]) [µg/mL] | MBC (Staphylococcus aureus [2]) [µg/mL] | Ratio (Staphylococcus aureus [3]) | MIC (Staphylococcus aureus [4]) [µg/mL] | MBC (Staphylococcus aureus [5]) [µg/mL] | MIC (Staphylococcus aureus [6]) [µg/mL] | MBC (Staphylococcus aureus [7]) [µg/mL] | MIC (Staphylococcus aureus [8]) [µg/mL] | MBC (Staphylococcus aureus [9]) [µg/mL] | MIC (Staphylococcus aureus [10]) [µg/mL] | MBC (Staphylococcus aureus [11]) [µg/mL] | MIC (Staphylococcus aureus [12]) [µg/mL] | MBC (Staphylococcus aureus [13]) [µg/mL] | MIC (Staphylococcus aureus [14]) [µg/mL] | MBC (Staphylococcus aureus [15]) [µg/mL] | Ratio (Staphylococcus aureus [16]) | Ratio (Staphylococcus aureus [17]) | Ratio (Staphylococcus aureus [18]) | Ratio (Staphylococcus aureus [19]) | Ratio (Staphylococcus aureus [20]) | other results
1 | CCCCCCC#Cc1ccc(-c2nc(C)c(/C(C)=N/NC3=NCCN3)s2)cc1 | 8 (≈ 19.6 µM) | 16 (≈ 39.3 µM) | <=3 |  |  |  |  |  |  |  |  |  |  |  |  |  |  |  |  |  | 
2 | C/C(=N\NC(=N)N)c1sc(-c2ccc(C#CC(C)(C)C)cc2)nc1C | 4 (≈ 11.3 µM) | 4 (≈ 11.3 µM) | <=3 | 2 (≈ 5.66 µM) | 4 (≈ 11.3 µM) | 2 (≈ 5.66 µM) | 2 (≈ 5.66 µM) | 4 (≈ 11.3 µM) | 16 (≈ 45.3 µM) | 4 (≈ 11.3 µM) | 4 (≈ 11.3 µM) | 2 (≈ 5.66 µM) | 8 (≈ 22.6 µM) | 4 (≈ 11.3 µM) | 4 (≈ 11.3 µM) | >100 | >100 | 4 | <=3 | <=3 | Ratio (Staphylococcus aureus [21]; read-out: Ratio): 4; Ratio (Staphylococcus aureus [22]): <=3; Ratio (Staphylococcus aureus [23]; read-out: Ratio): 4; Ratio (Staphylococcus aureus [24]): <=3; Activity (HRT-18 cell line): Non-Toxic; selectivity ratio [25]: 7 to 31
3 | C/C(=N\NC1=NCCN1)c1sc(-c2ccc(C#CC3CCCC3)cc2)nc1C | 4 (≈ 10.2 µM) | 16 (≈ 40.9 µM) | <=3 | 16 (≈ 40.9 µM) | 32 (≈ 81.7 µM) | 32 (≈ 81.7 µM) | 32 (≈ 81.7 µM) | 16 (≈ 40.9 µM) | 32 (≈ 81.7 µM) | 4 (≈ 10.2 µM) | 8 (≈ 20.4 µM) | 8 (≈ 20.4 µM) | 8 (≈ 20.4 µM) | 16 (≈ 40.9 µM) | 16 (≈ 40.9 µM) | >100 | >100 | >100 | <=3 | <=3 | Ratio (Staphylococcus aureus [21]): <=3; Ratio (Staphylococcus aureus [22]): <=3; Ratio (Staphylococcus aureus [23]): <=3; Ratio (Staphylococcus aureus [24]): <=3
4 | C/C(=N\NC1=NCCN1)c1sc(-c2ccc(C#CCC3CCCC3)cc2)nc1C | 8 (≈ 19.7 µM) | 32 (≈ 78.9 µM) | <=3 |  |  |  |  |  |  |  |  |  |  |  |  |  |  |  |  |  | 
5 | C/C(=N\NC1=NCCN1)c1sc(-c2ccc(C#CC(C)(C)C)cc2)nc1C | 2 (≈ 5.27 µM) | 4 (≈ 10.5 µM) | <=3 | 2 (≈ 5.27 µM) | 4 (≈ 10.5 µM) | 2 (≈ 5.27 µM) | 2 (≈ 5.27 µM) | 4 (≈ 10.5 µM) | 16 (≈ 42.2 µM) | 4 (≈ 10.5 µM) | 4 (≈ 10.5 µM) | 4 (≈ 10.5 µM) | 4 (≈ 10.5 µM) | 4 (≈ 10.5 µM) | 8 (≈ 21.1 µM) | >100 | >100 | 4 | <=3 | <=3 | Ratio (Staphylococcus aureus [21]; read-out: Ratio): 4; Ratio (Staphylococcus aureus [22]): <=3; Ratio (Staphylococcus aureus [23]): <=3; Ratio (Staphylococcus aureus [24]): <=3; Activity (HRT-18 cell line): Non-Toxic; selectivity ratio [25]: 7 to 31
6 | C/C(=N\NC(=N)N)c1sc(-c2ccc(C#CCC3CCCC3)cc2)nc1C | 4 (≈ 10.5 µM) | 4 (≈ 10.5 µM) | <=3 | 2 (≈ 5.27 µM) | 4 (≈ 10.5 µM) | 4 (≈ 10.5 µM) | 4 (≈ 10.5 µM) | 2 (≈ 5.27 µM) | 2 (≈ 5.27 µM) | 2 (≈ 5.27 µM) | 4 (≈ 10.5 µM) | 4 (≈ 10.5 µM) | 4 (≈ 10.5 µM) | 2 (≈ 5.27 µM) | 2 (≈ 5.27 µM) | >100 | >100 | >100 | <=3 | <=3 | Ratio (Staphylococcus aureus [21]): <=3; Ratio (Staphylococcus aureus [22]): <=3; Ratio (Staphylococcus aureus [23]): <=3; Ratio (Staphylococcus aureus [24]): <=3
